We go through eleven molecules from ChEMBL document CHEMBL1129336, “Ryanodine action at calcium release channels. 2. relation to substituents of the cyclohexane ring” (J Med Chem, 1996).

In general, Ki refers to the equilibrium dissociation constant of an inhibitor or competing ligand from its target. Read a low Ki as a stronger hold on the target. For orientation: IC50 means the concentration that gives 50% inhibition.

The target in experiment [1] is Ryanodine receptor 1 (Oryctolagus cuniculus) (UniProt P11716). Description: Displacement of [3H]ryanodine from ryanodine receptor(ryr) of rabbit skeletal muscle. The gist of the method:
(§1)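 Radioligand displacement assays of [3H]ryanodine binding at the ryanodine receptor, one each on rabbit skeletal muscle, mouse brain and canine ventricle preparations. Values are means of three to five experiments, each run in duplicate; standard error is reported as percent of the mean.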

The nature of experiment [2]: Inhibition of contraction on electrical stimulation of cardiac muscle using rat right ventricular muscle strips. It counts as functional, Muscle tissue. In a few lines: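 Physiological function test on intact rat ventricular muscle strips, in which the read-out depends on both tissue penetration and receptor potency. Values are expressed as IC50 from three to five experiments; standard error is reported as percent of the mean.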

Experiment [3] has as its target T1, Ryanodine receptor 2 (Canis lupus familiaris) (UniProt Q8WN72).
T1 sequence (whole entry): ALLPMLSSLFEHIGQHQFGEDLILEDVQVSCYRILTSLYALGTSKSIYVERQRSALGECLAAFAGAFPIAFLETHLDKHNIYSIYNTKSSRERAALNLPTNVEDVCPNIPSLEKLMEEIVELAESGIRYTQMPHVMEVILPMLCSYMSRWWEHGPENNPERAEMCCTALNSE
Description: Displacement of [3H]ryanodine binding to ryanodine receptor(ryr) in canine left ventricular membranes. It counts as cell membranes. The gist of the method:
as §1
Background: Displacement assays read how much labelled ligand stays bound in the presence of the test substance.

Another experiment concerns the target T2, Ryanodine receptor 2 (Canis lupus familiaris, UniProt Q8WN72).
T2 sequence (Q8WN72 whole entry): T1 sequence (whole entry)
Description: Binding affinity towards ryanodine receptor in canine ventrical preparation. In a few lines: (§2)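 Ryanodine receptor binding assays on tissue preparations. Values are means of three to five experiments, each run in duplicate. Results are reported as Ki for the cardiac ventricle preparation.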

Experiment [4] is described as follows: Inhibition of the contraction on electrical stimulation of cardiac muscle using rat right ventricular muscle strips. To be noted: Muscle tissue. Format: functional, tissue-based. The gist of the method:
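Contractility test on intact rat ventricular muscle strips. The read-out reflects both tissue penetration and receptor action. Values are means of three to five experiments, expressed as IC50.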

The target in experiment [5] is Ryanodine receptor 2 (Mus musculus) (UniProt E9Q401). Description: Displacement of [3H]ryanodine from ryanodine receptor(ryr) of Mouse brain.
Experiment [6] is described as follows: Inhibitory activity against ryanodine receptor in rabbit muscle. Format: functional, Oryctolagus cuniculus. The gist of the method: as §2
Experiment [7] is described as follows: Inhibitory activity against ryanodine receptor in Mouse brain. It counts as functional, tissue-based.

Chain of Ryanodine receptor 1 (Oryctolagus cuniculus) (P11716 whole entry): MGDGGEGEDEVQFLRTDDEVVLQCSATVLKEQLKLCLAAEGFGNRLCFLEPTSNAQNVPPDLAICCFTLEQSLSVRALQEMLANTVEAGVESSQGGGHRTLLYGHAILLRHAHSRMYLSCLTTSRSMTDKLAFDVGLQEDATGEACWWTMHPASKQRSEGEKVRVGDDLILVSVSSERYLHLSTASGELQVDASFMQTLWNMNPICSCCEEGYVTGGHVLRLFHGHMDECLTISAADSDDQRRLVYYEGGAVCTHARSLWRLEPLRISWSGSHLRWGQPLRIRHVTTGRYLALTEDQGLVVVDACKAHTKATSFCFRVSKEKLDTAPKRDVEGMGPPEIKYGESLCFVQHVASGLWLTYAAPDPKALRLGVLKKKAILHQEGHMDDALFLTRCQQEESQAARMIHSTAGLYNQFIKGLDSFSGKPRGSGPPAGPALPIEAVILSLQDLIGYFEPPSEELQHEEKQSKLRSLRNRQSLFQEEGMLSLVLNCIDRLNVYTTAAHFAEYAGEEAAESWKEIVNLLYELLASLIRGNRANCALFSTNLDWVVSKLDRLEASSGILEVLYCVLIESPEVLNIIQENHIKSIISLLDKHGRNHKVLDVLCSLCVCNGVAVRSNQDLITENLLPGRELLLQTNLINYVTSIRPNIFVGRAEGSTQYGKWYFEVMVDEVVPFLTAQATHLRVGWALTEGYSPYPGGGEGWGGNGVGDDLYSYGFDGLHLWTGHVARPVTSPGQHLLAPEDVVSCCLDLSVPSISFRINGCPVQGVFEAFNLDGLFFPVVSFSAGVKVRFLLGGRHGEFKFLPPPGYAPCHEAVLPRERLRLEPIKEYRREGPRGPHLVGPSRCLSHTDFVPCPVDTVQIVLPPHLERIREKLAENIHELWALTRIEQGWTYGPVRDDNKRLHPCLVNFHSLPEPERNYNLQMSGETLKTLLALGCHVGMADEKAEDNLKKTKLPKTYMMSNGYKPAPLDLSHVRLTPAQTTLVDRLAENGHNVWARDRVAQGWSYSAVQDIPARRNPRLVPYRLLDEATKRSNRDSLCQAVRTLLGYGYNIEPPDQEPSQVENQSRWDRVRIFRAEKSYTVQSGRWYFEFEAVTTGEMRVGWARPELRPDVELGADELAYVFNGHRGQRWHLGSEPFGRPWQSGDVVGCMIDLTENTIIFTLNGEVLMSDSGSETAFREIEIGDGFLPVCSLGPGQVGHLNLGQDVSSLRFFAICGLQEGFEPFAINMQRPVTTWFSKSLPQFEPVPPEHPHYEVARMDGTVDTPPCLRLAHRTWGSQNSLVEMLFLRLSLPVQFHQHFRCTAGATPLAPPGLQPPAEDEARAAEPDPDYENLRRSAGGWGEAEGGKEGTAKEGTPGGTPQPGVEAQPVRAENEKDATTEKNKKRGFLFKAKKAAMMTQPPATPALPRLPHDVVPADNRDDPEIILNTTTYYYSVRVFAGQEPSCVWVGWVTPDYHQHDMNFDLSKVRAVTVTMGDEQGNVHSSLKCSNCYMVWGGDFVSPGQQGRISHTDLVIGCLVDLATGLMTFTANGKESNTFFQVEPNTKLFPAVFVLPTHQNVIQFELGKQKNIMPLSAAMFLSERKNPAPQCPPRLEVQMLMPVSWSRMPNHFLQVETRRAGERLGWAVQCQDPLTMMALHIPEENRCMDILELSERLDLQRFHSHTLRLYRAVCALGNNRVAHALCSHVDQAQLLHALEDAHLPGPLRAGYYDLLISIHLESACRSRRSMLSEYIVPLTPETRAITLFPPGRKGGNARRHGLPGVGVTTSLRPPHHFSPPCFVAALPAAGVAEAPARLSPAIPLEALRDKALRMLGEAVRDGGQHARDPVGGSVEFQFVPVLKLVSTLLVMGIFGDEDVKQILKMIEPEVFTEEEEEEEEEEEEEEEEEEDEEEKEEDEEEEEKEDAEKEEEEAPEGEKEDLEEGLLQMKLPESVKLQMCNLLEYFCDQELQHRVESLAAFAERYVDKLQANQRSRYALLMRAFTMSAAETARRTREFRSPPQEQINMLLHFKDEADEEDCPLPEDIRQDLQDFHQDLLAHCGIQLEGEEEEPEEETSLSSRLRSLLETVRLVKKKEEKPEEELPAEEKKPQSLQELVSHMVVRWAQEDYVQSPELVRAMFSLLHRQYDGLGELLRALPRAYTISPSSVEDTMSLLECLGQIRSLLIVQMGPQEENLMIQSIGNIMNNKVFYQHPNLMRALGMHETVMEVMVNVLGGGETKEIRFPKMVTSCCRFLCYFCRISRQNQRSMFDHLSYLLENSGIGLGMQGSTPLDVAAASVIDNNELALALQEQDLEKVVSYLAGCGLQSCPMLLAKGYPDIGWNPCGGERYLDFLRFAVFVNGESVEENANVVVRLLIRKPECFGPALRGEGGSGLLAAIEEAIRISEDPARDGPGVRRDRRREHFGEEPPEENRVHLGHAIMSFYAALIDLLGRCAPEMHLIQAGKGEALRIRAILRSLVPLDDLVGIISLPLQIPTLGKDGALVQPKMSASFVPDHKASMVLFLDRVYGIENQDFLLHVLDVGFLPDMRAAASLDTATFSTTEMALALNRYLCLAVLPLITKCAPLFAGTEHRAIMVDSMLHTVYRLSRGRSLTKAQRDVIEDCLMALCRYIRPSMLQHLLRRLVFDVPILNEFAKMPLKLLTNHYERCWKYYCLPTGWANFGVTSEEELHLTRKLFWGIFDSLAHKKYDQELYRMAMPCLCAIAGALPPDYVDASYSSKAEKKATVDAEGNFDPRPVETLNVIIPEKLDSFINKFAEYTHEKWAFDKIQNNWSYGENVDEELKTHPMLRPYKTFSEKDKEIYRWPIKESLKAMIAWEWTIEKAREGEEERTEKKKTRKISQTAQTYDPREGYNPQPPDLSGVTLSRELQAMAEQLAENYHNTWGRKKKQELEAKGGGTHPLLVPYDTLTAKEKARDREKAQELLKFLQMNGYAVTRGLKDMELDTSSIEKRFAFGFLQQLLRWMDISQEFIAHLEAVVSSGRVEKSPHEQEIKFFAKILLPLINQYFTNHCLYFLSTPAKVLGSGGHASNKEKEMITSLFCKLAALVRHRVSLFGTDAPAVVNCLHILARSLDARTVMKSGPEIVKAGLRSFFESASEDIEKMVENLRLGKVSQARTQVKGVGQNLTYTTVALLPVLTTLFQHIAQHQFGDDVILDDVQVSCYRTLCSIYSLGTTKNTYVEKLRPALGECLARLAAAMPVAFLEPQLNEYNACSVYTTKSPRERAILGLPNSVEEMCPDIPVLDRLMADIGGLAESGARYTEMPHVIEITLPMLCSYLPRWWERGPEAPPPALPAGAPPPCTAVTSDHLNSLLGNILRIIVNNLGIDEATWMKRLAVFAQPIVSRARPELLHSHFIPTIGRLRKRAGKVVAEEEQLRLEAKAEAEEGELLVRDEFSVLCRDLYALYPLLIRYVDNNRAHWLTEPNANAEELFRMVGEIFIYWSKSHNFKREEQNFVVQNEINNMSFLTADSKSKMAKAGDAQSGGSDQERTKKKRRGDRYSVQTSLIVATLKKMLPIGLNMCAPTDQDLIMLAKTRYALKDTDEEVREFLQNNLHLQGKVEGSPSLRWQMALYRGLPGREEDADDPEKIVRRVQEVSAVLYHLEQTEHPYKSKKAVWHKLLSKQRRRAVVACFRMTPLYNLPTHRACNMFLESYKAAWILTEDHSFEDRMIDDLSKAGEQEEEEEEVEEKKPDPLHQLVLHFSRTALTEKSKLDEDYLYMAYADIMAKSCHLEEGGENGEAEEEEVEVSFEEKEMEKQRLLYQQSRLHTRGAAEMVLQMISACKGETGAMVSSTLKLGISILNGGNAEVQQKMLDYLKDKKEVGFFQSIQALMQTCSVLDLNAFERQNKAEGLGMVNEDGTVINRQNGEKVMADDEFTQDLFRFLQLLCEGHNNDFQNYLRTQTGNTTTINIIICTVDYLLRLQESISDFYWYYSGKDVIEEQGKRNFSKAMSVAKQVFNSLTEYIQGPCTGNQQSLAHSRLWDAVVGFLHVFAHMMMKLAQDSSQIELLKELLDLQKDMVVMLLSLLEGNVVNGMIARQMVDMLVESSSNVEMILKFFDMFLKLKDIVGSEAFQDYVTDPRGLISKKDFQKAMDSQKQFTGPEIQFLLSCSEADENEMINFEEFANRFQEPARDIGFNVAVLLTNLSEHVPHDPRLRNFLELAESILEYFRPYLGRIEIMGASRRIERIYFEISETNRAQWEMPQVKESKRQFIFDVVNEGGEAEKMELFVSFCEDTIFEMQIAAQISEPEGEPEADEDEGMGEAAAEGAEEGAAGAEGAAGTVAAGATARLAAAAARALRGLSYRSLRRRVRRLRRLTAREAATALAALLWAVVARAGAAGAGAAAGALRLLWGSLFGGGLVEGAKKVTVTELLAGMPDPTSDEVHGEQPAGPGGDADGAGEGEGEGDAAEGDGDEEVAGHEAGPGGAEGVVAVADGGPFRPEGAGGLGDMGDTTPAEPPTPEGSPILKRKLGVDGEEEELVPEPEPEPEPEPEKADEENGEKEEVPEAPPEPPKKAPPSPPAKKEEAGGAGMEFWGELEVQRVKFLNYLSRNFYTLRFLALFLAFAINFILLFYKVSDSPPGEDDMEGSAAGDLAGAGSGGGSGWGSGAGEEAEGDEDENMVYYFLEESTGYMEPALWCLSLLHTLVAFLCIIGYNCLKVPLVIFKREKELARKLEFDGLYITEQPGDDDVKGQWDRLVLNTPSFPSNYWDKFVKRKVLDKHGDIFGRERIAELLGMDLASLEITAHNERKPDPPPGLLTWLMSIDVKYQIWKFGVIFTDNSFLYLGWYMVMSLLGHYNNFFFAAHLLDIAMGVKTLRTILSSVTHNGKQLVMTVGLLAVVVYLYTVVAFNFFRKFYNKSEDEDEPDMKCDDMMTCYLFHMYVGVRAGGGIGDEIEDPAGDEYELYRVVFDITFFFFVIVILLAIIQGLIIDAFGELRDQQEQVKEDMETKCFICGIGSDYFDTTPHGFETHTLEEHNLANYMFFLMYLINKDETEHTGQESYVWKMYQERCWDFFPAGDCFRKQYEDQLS

Take `CC1CCC2(O)C3(C)CC4(O)OC2(C1O)C1(O)C3(O)C(OC(=O)c2ccc[nH]2)C(O)(C(C)C)C41C` (stereo not given): the Relative activity in experiment [1] was 97; in experiment [2], 34.
Consider `CC(C)C1(O)C(OC(=O)c2ccc[nH]2)C2(O)C3(C)CC4(O)OC5(CC(O)CCC35O)C2(O)C41C` (stereo not given), for which the Relative activity in experiment [1] was found to be 0.2; in experiment [2], 28; in experiment [3] it was 0.42.
As to `C=C1CCC2(O)C3(C)CC4(O)OC2(C1OC(=O)c1ccccc1)C1(O)C3(O)C(OC(=O)c2ccc[nH]2)C(O)(C(C)C)C41C` (stereo not given), the Relative activity in experiment [1] stood at 3.9.
On to `CC1CCC2(O)C3(C)CC4(O)OC2(C1N)C1(O)C3(O)C(OC(=O)c2ccc[nH]2)C(O)(C(C)C)C41C` (stereo not given), for which the Relative activity in experiment [1] was determined as 68.
With `CONC1C(C)CCC2(O)C3(C)CC4(O)OC12C1(O)C3(O)C(OC(=O)c2ccc[nH]2)C(O)(C(C)C)C41C` (stereo not given), the Relative activity in experiment [1] was determined as 68; in experiment [2], 31; in experiment [3], 36.
At Ryanodine receptor 2, `CC(C)[C@@]1(O)[C@@H](OC(=O)c2ccc[nH]2)[C@@]2(O)[C@@]3(C)C[C@]4(O)O[C@@]5([C@H](O)[C@@H](C)CC[C@]35O)[C@@]2(O)[C@@]14C` [RYANODINE] came in with a Ki of 1.8 nM.
For the molecule `CC1=CCC2(O)C3(C)CC4(O)OC2(C1O)C1(O)C3(O)C(OC(=O)c2ccc[nH]2)C(O)(C(C)C)C41C` (stereo not given), the Relative activity in experiment [1] came to 26; in experiment [2], 11.
Turning to `CC1CCC2(O)C3(C)CC4(O)OC2(NC1=O)C1(O)C3(O)C(OC(=O)c2ccc[nH]2)C(O)(C(C)C)C41C` (stereo not given), the Relative activity in experiment [1] was found to be 42; in experiment [2], 11; in experiment [3], 7.4.
For the molecule `CC(C)[C@@]1(O)[C@@H](OC(=O)c2cc[nH]c2)[C@@]2(O)[C@]3(C)C[C@@]4(O)O[C@@]5([C@H](O)[C@@H](C)CC[C@]35O)[C@@]2(O)[C@@]41C` [RYANODINE], the Relative activity in experiment [1] and in experiment [5] was 100 in each case. In addition, the figures for the IC50 in experiment [4], in experiment [6] and in experiment [7] were 34 nM, 3.5 nM and 3.3 nM, respectively.
The molecule `CC(C)C1(O)C(OC(=O)c2ccc[nH]2)C2(O)C3(C)CC4(O)OC5(CCCCC35O)C2(O)C41C` (stereo not given) gave a Relative activity in experiment [1] of 6.5.
For the molecule `CO/N=C1\C(C)CCC2(O)C3(C)CC4(O)OC12C1(O)C3(O)C(OC(=O)c2ccc[nH]2)C(O)(C(C)C)C41C` (stereo not given), the Relative activity in experiment [1] came out at 13; in experiment [2] it was 34; in experiment [3] it was 17.
